ChEMBL document CHEMBL4190282, “The Conjugated Double Bond of Coniferyl Aldehyde Is Essential for Heat Shock Factor 1 Mediated Cytotoprotection” (J Nat Prod, 2017)
The source made the active and inactive calls. The calls are words filed in the database; no cut-off is given here.

Assays:
[1] = tested on: L132; assay: Cytoprotective activity against paclitaxel-induced PARP cleavage in human L-132 cells at 3 uM pretreated for 1 hr followed by paclitaxel addition measured after 24 hrs by immunoblotting analysis; assay type: functional, cell-based
In short: (§1)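 Human embryonic lung L132 cells in RPMI with 10% FBS. 1 h pretreatment at 3 μM, then 0.5 μM paclitaxel or 20 μM cisplatin for 24 h, or 10 Gy 137Cs γ-rays (3.81 Gy/min) for 48 h. Cleaved PARP and caspase-3 immunoblotted (ECL); bands normalized to loading control, fold-change vs negative control, ≥3 independent experiments.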

[2] = tested on: NCI-H460; assay: Upregulation of HSF1 protein level in human NCI-H460 cells at 10 to 30 uM after 12 hrs by Western blot analysis; assay type: functional, cell-based
In short: (§2)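 NCI-H460 cells treated 12 h at 10 or 30 μM; HSF1, HSP27 and HSP70 detected by Western blot.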

[3] = target: T1, Heat shock factor protein 1 (Homo sapiens) (UniProt Q00613); assay: Activation of HSF1 in human NCI-H460 cells assessed as upregulation of HSP25 protein levels at 10 to 30 uM after 12 hrs by Western blot analysis; assay type: cell-based; in short: as §2
T1 sequence (whole entry): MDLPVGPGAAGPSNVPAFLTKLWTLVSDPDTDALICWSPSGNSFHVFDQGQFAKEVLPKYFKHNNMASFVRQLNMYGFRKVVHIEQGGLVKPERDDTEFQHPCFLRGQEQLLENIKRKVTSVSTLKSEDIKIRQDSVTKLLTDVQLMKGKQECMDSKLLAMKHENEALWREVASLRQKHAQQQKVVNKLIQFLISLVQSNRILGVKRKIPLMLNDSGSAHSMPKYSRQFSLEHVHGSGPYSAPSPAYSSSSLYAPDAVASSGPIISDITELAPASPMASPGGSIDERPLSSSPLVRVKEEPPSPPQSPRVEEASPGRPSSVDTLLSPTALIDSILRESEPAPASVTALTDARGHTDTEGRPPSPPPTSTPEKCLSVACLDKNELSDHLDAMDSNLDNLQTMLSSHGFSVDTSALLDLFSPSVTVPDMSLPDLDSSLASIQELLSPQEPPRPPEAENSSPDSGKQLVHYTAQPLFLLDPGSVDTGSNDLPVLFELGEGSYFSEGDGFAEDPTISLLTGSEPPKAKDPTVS

[4] = target: T1, Heat shock factor protein 1 (Homo sapiens); assay: Activation of HSF1 in human NCI-H460 cells assessed as upregulation of HSP70 protein levels at 10 to 30 uM after 12 hrs by Western blot analysis; assay type: cell-based; in short: as §2
[5] = target: T1, Heat shock factor protein 1 (Homo sapiens); assay: Activation of HSF1 in human L132 cells assessed as increase in HSP25 protein levels at 3 uM after 12 hrs by immunoblotting analysis; assay type: cell-based
In short: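 L132 cells treated at 3 μM for 12 h, or at various doses for 12 h, or at 3 μM over a time course. Lysates resolved by SDS-PAGE, blotted to nitrocellulose, milk-blocked, primary antibodies 18 h at 4 °C, ECL detection. HSP27, HSP70 and Ser326-phospho-HSF1 bands normalized to loading control; ≥3 independent experiments; celastrol 1 μM positive control.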

[6] = tested on: L132; assay: Cytoprotective activity against cisplatin-induced PARP cleavage in human L-132 cells at 3 uM pretreated for 1 hr followed by cisplatin addition measured after 24 hrs by immunoblotting analysis; assay type: functional, cell-based; in short: as §1
[7] = tested on: MEF; assay: Cytoprotective activity against cisplatin-induced caspase3 cleavage in HSF1 deficient MEF at 3 uM pretreated for 1 hr followed by cisplatin addition measured after 24 hrs by immunoblotting analysis; assay type: functional, cell-based; settings: Mus musculus
In short: (§3)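 HSF1+/+ or HSF1−/− MEFs in DMEM with heat-inactivated 10% FBS, nonessential amino acids, glutamine, HEPES, 37 °C, 5% CO2. 1 h pretreatment at 3 μM, then 0.5 μM paclitaxel or 20 μM cisplatin for 24 h, or 10 Gy 137Cs γ-rays (3.81 Gy/min) for 48 h. Cleaved PARP and caspase-3 immunoblotted; bands normalized to loading control, fold-change vs negative control, ≥3 independent experiments.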

[8] = target: T2, Heat shock factor protein 1 (Mus musculus) (UniProt P38532); assay: Activation of HSF1 in MEF assessed as protection against cisplatin-induced PARP cleavage at 3 uM pretreated for 1 hr followed by cisplatin addition measured after 24 hrs by immunoblotting analysis; assay type: cell-based; in short: as §3
T2 sequence (whole entry): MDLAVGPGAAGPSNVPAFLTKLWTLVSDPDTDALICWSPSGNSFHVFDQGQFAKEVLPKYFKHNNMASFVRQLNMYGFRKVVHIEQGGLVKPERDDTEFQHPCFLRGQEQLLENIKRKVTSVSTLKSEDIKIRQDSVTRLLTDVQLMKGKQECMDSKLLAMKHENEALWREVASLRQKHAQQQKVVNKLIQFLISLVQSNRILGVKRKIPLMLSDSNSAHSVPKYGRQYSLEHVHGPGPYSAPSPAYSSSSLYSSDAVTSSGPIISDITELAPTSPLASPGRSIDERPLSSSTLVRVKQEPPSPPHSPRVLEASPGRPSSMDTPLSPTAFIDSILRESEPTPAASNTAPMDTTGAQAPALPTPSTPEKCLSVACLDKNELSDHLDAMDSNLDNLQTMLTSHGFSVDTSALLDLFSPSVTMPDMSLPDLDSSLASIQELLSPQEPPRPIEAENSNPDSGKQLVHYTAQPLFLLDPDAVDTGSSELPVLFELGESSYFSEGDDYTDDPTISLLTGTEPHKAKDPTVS

[9] = tested on: Mus musculus; assay: Toxicity in ICR mouse at 10 mg/kg, ip measured within 30 days; assay type: organism-based; settings: in vivo, 720 h
In short: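 Normal ICR mice given 10 mg/kg ip (DMSO stock diluted in modified PBS); observed for signs of toxicity over 30 days.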

[10] = tested on: Mus musculus; assay: Protection against IR-induced irritability in ICR mouse at 5 to 10 mg/kg, ip administered once before and three times after 7 Gy irradiation measured daily for 30 days; assay type: functional, organism-based
In short: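 Female ICR mice (5–6 weeks, 25–30 g) given 7 Gy whole-body IR; dosed ip at 5 or 10 mg/kg once before and three times after IR, DMSO stock diluted in modified PBS. Survival days and radiation sickness signs checked twice daily; 10 mice per group.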

[11] = tested on: Mus musculus; assay: Protection against IR-induced reduction in circulating lymphocytes in ICR mouse at 10 mg/kg, ip administered once before and three times after 4.5 Gy irradiation measured after 9 days; assay type: functional, organism-based
In short: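 Female ICR mice (5–6 weeks) given 4.5 Gy whole-body IR, dosed ip at 10 mg/kg once before and three times after IR; 5 per group, sacrificed day 9. BM cellularity from H&E (hematopoietic cells per 200×200 μm area); peripheral WBC, lymphocytes, neutrophils; Ki67 IHC counted in five fields per femur; relative spleen weight vs control. Means ± SD, Student's t test.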

[12] = tested on: L132; assay: Cytoprotective activity against IR-induced cell death in human L-132 cells at 3 uM pretreated for 1 hr followed by 10 Gy irradiation measured after 48 hrs by FACS analysis; assay type: functional, cell-based
In short: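 L132 cells in RPMI with 10% FBS. 1 h pretreatment at 3 μM, then 0.5 μM paclitaxel or 20 μM cisplatin for 24 h, or 10 Gy γ-rays for 48 h. Cells trypsinized, washed, stained with propidium iodide and analysed by flow cytometry. Means ± SD of ≥3 independent experiments, fold-change vs negative control.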

Row | Activity [3] | Activity [4] | Activity [5] | Activity [8] | Compound | Activity [1] | Activity [2] | Activity [6] | Activity [7] | Activity [9] | Activity [10] | Activity [11] | Activity [12]
1 | Active | Active | Active | Active | COc1cc(/C=C/CO)ccc1O [CONIFERYL ALCOHOL] | Active | Active | Active | inactive | Non-Toxic | Active | Active | Active
2 | Active | Active | Active | Active | COc1cc(/C=C/C=O)ccc1O [CONIFERYL ALDEHYDE] | Active | Active | Active | inactive | Non-Toxic | Active | Active | Active
